Each block holds one compound with its values, some of them ahead of it. The source made the active and inactive calls. The rule behind the calls is not given here.
Key:
Mus musculus = assay: Antihyperglycemic activity measured as percent decrease in mice plasma glucose at 100 mg/Kg/day; format: functional
Outline: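 Male db/db (C57BL/KsJ) mice, 4–6 per group, dosed at 100 mg/kg per day. Plasma glucose of the drug-treated group is expressed as percent decrease relative to a vehicle-treated control group. Values are mean ± SE, with p < 0.05 marked.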

[1] = target: Aldo-keto reductase family 1 member B1 (Bos taurus) (UniProt P16116); assay: In vitro aldose reductase inhibitory activity measured by NADPH-dependent inhibition of glyceraldehyde reduction in a partially purified bovine lens preparation at 10E-6 M
Outline: (§1)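 Aldose reductase partially purified from bovine lens. Inhibition of NADPH-dependent glyceraldehyde reduction is measured at the single stated concentration and reported as percent inhibition, the mean of two determinations.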

[2] = target: Aldo-keto reductase family 1 member B1 (Bos taurus) (UniProt P16116); assay: NADPH-dependent inhibition of glyceraldehyde reduction by partially purified aldose reductase from bovine lens at 10e-5 M
Outline: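 Partially purified aldose reductase from bovine lens. Inhibition of NADPH-dependent glyceraldehyde reduction was measured at a single test concentration. Values are % inhibition of enzymatic activity, mean of two determinations.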

Rattus norvegicus [3] = assay: In vivo galactitol inhibitory activity measured by its ability to inhibit galactitol accumulation in lens at 6 mg/Kg/day; NS=Not significant (% Inhibition); format: functional, organism-based; conditions: Lens of camera-type eye
Outline: (§2)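 Rats (n = 6) fed 20% galactose for 4 days, with compound given in the diet at the stated mg/kg per day. Galactitol accumulation in lens, sciatic nerve or diaphragm is scored as percent inhibition versus the non-treated group, as means of 3–8 drug-treated tissue samples. Dunnett's multiple comparison test applies; NS means p > 0.05.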

[4] = target: Aldo-keto reductase family 1 member B1 (Bos taurus) (UniProt P16116); assay: In vitro aldose reductase inhibitory activity measured by NADPH-dependent inhibition of glyceraldehyde reduction in a partially purified bovine lens preparation at 10E-7 M; outline: as §1
Rattus norvegicus [5] = assay: In vivo galactitol inhibitory activity measured by its ability to inhibit galactitol accumulation in sciatic nerve at 3 mg/Kg/day; NS=Not significant (% Inhibition); format: functional, organism-based
Outline: (§3)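 Rats (n = 6) fed 20% galactose for 4 days, with compound given in the diet at the stated daily dose. Galactitol accumulation was measured in lens, sciatic nerve and diaphragm, and % inhibition was taken versus the nontreated group. Means are from three to eight drug-treated tissue samples. Dunnett's multiple comparison test was applied, with p > 0.05 reported as not significant.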

Rattus norvegicus [6] = assay: In vivo galactitol inhibitory activity measured by its ability to inhibit galactitol accumulation in diaphragm at 3 mg/Kg/day; NS=Not significant (% Inhibition); format: functional, organism-based; outline: as §2
Rattus norvegicus [7] = assay: In vivo galactitol inhibitory activity measured by its ability to inhibit galactitol accumulation in lens at 3 mg/Kg/day; NS=Not significant (% Inhibition); format: functional, organism-based; conditions: Lens of camera-type eye; outline: as §2
Rattus norvegicus [8] = assay: In vivo galactitol inhibitory activity measured by its ability to inhibit galactitol accumulation in sciatic nerve at 10 mg/Kg/day; NS=Not significant (% Inhibition); format: functional, organism-based; outline: as §3
Rattus norvegicus [9] = assay: In vivo galactitol inhibitory activity measured by its ability to inhibit galactitol accumulation in diaphragm at 6 mg/Kg/day; NS=Not significant (% Inhibition); format: functional, organism-based; outline: as §2
Rattus norvegicus [10] = assay: In vivo galactitol inhibitory activity measured by its ability to inhibit galactitol accumulation in lens at 10 mg/Kg/day; NS=Not significant (% Inhibition); format: functional; conditions: Lens of camera-type eye; outline: as §2
Rattus norvegicus [11] = assay: In vivo galactitol inhibitory activity measured by its ability to inhibit galactitol accumulation in sciatic nerve at 6 mg/Kg/day; NS=Not significant (% Inhibition); format: functional, organism-based; outline: as §3
Rattus norvegicus [12] = assay: In vivo galactitol inhibitory activity measured by its ability to inhibit galactitol accumulation in diaphragm at 10 mg/Kg/day; format: functional; outline: as §2
Rattus norvegicus [13] = assay: In vivo galactitol inhibitory activity measured by its ability to inhibit galactitol accumulation in lens at 6 mg/Kg/day; format: functional, Lens of camera-type eye; outline: as §2
Rattus norvegicus [14] = assay: In vivo galactitol inhibitory activity measured by its ability to inhibit galactitol accumulation in diaphragm at 6 mg/Kg/day; format: functional; outline: as §2
Rattus norvegicus [15] = assay: In vivo galactitol inhibitory activity measured by its ability to inhibit galactitol accumulation in sciatic nerve at 6 mg/Kg/day; format: functional; outline: as §3

SMILES: CSc1ccc(CN2C3(CC(=O)NC3=O)c3ccccc3S2(=O)=O)cc1 (stereo not drawn)
Decrease (Mus musculus): <15%

inhibition [1]: 24%
inhibition [2]: 67%
SMILES: O=C1CC2(C(=O)N1)c1ccccc1S(=O)(=O)N2Cc1ccc(Oc2ccccc2)cc1 (stereo not drawn)
Decrease (Mus musculus): <15%

SMILES: Cc1cc(Br)ccc1CN1C2(CC(=O)NC2=O)c2ccccc2S1(=O)=O (stereo not drawn)
Decrease (Mus musculus): <15%

inhibition [1]: 80%
inhibition [4]: 37%
SMILES: CN1C(=O)c2ccc(Cl)cc2C12CC(=O)NC2=O (stereo in doubt; 32)
inhibition (Rattus norvegicus [3]): inactive

inhibition [1]: 0%
inhibition [2]: 37%
SMILES: O=C1CC2(C(=O)N1)c1ccccc1S(=O)(=O)N2Cc1ccc([N+](=O)[O-])cc1 (stereo not drawn)
Decrease (Mus musculus): <15%

SMILES: Cc1oc(-c2ccccc2)nc1CCN1C2(CC(=O)NC2=O)c2ccccc2S1(=O)=O (stereo not drawn)
Decrease (Mus musculus): <15%

SMILES: O=C1CC2(C(=O)N1)c1ccccc1S(=O)(=O)N2Cc1c(F)c(F)c(F)c(F)c1F (stereo not drawn)
Decrease (Mus musculus): <15%

SMILES: O=C1CC2(C(=O)N1)c1ccccc1C(=O)N2Cc1ccccc1 (stereo not drawn)
Decrease (Mus musculus): 22%

SMILES: O=C1CC2(C(=O)N1)c1ccccc1S(=O)(=O)N2Cc1ccc(I)cc1 (stereo not drawn)
Decrease (Mus musculus): <15%

SMILES: O=C1CC2(C(=O)N1)c1ccccc1S(=O)(=O)N2Cc1cccc(Br)c1 (stereo not drawn)
Decrease (Mus musculus): <15%

inhibition [1]: 49%
inhibition [4]: 14%
SMILES: COC(=O)c1ccc2c(c1)C1(CC(=O)NC1=O)N(C)C2=O (stereo not drawn)
inhibition (Rattus norvegicus [5]): inactive
inhibition (Rattus norvegicus [6]): inactive
inhibition (Rattus norvegicus [3]): inactive
inhibition (Rattus norvegicus [7]): inactive
Decrease (Mus musculus): <15%
inhibition (Rattus norvegicus [8]): inactive
inhibition (Rattus norvegicus [9]): inactive
inhibition (Rattus norvegicus [10]): inactive
inhibition (Rattus norvegicus [11]): inactive
inhibition in vivo at 10 mg/kg/day (Rattus norvegicus [12]): 16%

inhibition [1]: 0%
inhibition [2]: 34%
SMILES: O=C1CC2(C(=O)N1)c1ccccc1S(=O)(=O)N2Cc1ccc(C(F)(F)F)cc1 (stereo not drawn)
Decrease (Mus musculus): <15%

inhibition [1]: 60%
SMILES: CSc1ccc2c(c1)C(=O)N(C)C21CC(=O)NC1=O (stereo not drawn)
inhibition (Rattus norvegicus [5]): inactive
inhibition (Rattus norvegicus [6]): inactive
inhibition (Rattus norvegicus [7]): inactive
Decrease (Mus musculus): <15%

inhibition [1]: 77%
inhibition [4]: 32%
SMILES: CN1C(=O)c2ccc([N+](=O)[O-])cc2C12CC(=O)NC2=O (stereo not drawn)
inhibition (Rattus norvegicus [5]): inactive
inhibition (Rattus norvegicus [6]): inactive
inhibition (Rattus norvegicus [7]): inactive
Decrease (Mus musculus): <15%

SMILES: CN1C(=O)c2ccc(Cl)cc2C12CC(=O)NC2=O (single isomer, unassigned; (+)) [listing 1 of 2 here]
Inhibition (Rattus norvegicus [13]): 21%
inhibition in vivo at 6 mg/kg/day (Rattus norvegicus [14]): 67%
inhibition in vivo at 6 mg/kg/day (Rattus norvegicus [15]): 58%

SMILES: Cc1oc(-c2ccccc2)nc1CCOc1ccc(CN2C3(CC(=O)NC3=O)c3ccccc3S2(=O)=O)cc1 (stereo not drawn)
Decrease (Mus musculus): <15%

SMILES: O=C1CC2(C(=O)N1)c1ccccc1S(=O)(=O)N2Cc1ccc(Br)cc1Cl (stereo not drawn)
Decrease (Mus musculus): <15%

inhibition [2]: 0%
SMILES: O=C1CC2(C(=O)N1)c1ccccc1S(=O)(=O)N2CCc1ccc(Br)cc1 (stereo not drawn)
Decrease (Mus musculus): 25%

SMILES: CC(=O)Nc1ccc(CN2C3(CC(=O)NC3=O)c3ccccc3S2(=O)=O)cc1 (stereo not drawn)
Decrease (Mus musculus): <15%

inhibition [1]: 82%
inhibition [4]: 39%
SMILES: CN1C(=O)c2ccc(Cl)cc2C12CC(=O)NC2=O (single isomer, unassigned; (+)) [listing 2 of 2 here]

inhibition [1]: 20%
inhibition [2]: 57%
SMILES: O=C1CC2(C(=O)N1)c1ccccc1S(=O)(=O)N2Cc1ccc2ccccc2c1 (stereo not drawn)
Decrease (Mus musculus): <15%

SMILES: CC(C)(C)c1ccc(CN2C(=O)c3ccccc3C23CC(=O)NC3=O)cc1 (stereo not drawn)
Decrease (Mus musculus): <15%

inhibition [1]: 71%
inhibition [4]: 27%
SMILES: CN1C(=O)c2cc(Br)ccc2C12CC(=O)NC2=O (stereo not drawn)
inhibition (Rattus norvegicus [5]): inactive
inhibition (Rattus norvegicus [6]): inactive
inhibition (Rattus norvegicus [3]): inactive
inhibition (Rattus norvegicus [7]): inactive
Decrease (Mus musculus): <15%
inhibition (Rattus norvegicus [8]): inactive
inhibition (Rattus norvegicus [10]): inactive
inhibition (Rattus norvegicus [11]): inactive
inhibition in vivo at 6 mg/kg/day (Rattus norvegicus [14]): 27%
inhibition in vivo at 10 mg/kg/day (Rattus norvegicus [12]): 39%

SMILES: O=C1CC2(C(=O)N1)c1ccccc1S(=O)(=O)N2Cc1ccc(F)cc1 (stereo not drawn)
Decrease (Mus musculus): <15%

inhibition [1]: 0%
inhibition [2]: 40%
SMILES: CN1C2(CC(=O)NC2=O)c2ccccc2S1(=O)=O (stereo not drawn)
Decrease (Mus musculus): <15%

SMILES: O=C1CC2(C(=O)N1)c1ccccc1S(=O)(=O)N2CCCCc1ccc(Cl)cc1 (stereo not drawn)
Decrease (Mus musculus): 20%

From ChEMBL document CHEMBL1126205, “Novel spirosuccinimides with incorporated isoindolone and benzisothiazole 1,1-dioxide moieties as aldose reductase inhibitors and antihyperglycemic agents” (1992)
